Data reported in ChEMBL document CHEMBL5058577, “EUbOPEN Chemogenomics Library 2 (Multiplex)” (2022).

Tested on: HEK-293T
Experiment: Multiplex assay against HEK293T
Format: toxicity, cell-based
Conditions: human
Procedure, shortened: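 At seeding, live cells were stained with Hoechst33342, BioTracker Green Microtubule Cytoskeleton Dye, MitoTracker Red and Annexin V Alexa Fluor 680. After compound addition they were imaged on a CQ1 microscope at 37°C and 5% CO2, and CellPathfinder machine-learning gating sorted them into Hoechst high-intensity objects or normal cells, with normal cells further split into healthy, pyknosed or fragmented nuclei and pyknosed cells into mitotic or apoptotic. Tubulin, mitochondrial-mass and membrane-permeability phenotypes are given as per cents of cells with healthy nuclei.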

[1] = 12 h, 1 µM, compound concentration 1 uM, replicate 1
[2] = 12 h, 1 µM, compound concentration 1 uM, replicate 2
[3] = 12 h, 10 µM, compound concentration 10 uM, replicate 1
[4] = 12 h, 10 µM, compound concentration 10 uM, replicate 2
[5] = 24 h, 1 µM, compound concentration 1 uM, replicate 1
[6] = 24 h, 1 µM, compound concentration 1 uM, replicate 2
[7] = 24 h, 10 µM, compound concentration 10 uM, replicate 1
[8] = 24 h, 10 µM, compound concentration 10 uM, replicate 2
[9] = 48 h, 1 µM, compound concentration 1 uM, replicate 1
[10] = 48 h, 1 µM, compound concentration 1 uM, replicate 2
[11] = 48 h, 10 µM, compound concentration 10 uM, replicate 1
[12] = 48 h, 10 µM, compound concentration 10 uM, replicate 2

SMILES: CC(C)(C)c1ccc(S(=O)(=O)Nc2ccc(Cl)cc2C(=O)c2cc[n+]([O-])cc2)cc1 [VERCIRNON]
- Population Apoptotic (%) [1]: 32%
- Population Fragmented Nuclei (%) [1]: 10%
- Population Healthy Nuclei (%) [1]: 77%
- Population Hoechst High Intensity Objects (%) [1]: 7%
- Population Membrane Permeable-Phenotype (%) [1]: 0%
- Population Mitochondria Different-Phenotype (%) [1]: 33%
- Population Mitotic Cells (%) [1]: 68%
- Population Normal (%) [1]: 92%
- Population Pyknosed Nuclei (%) [1]: 12%
- Population Tubulin-Different-Phenotype (%) [1]: 21%
- Total Cell Count [1]: 428
- Population Apoptotic (%) [2]: 52%
- Population Fragmented Nuclei (%) [2]: 5%
- Population Healthy Nuclei (%) [2]: 84%
- Population Mitochondria Different-Phenotype (%) [2]: 51%
- Population Mitotic Cells (%) [2]: 47%
- Population Pyknosed Nuclei (%) [2]: 10%
- Population Tubulin-Different-Phenotype (%) [2]: 22%
- Total Cell Count [2]: 424
- Population Apoptotic (%) [3]: 30%
- Population Fragmented Nuclei (%) [3]: 6%
- Population Healthy Nuclei (%) [3]: 83%
- Population Hoechst High Intensity Objects (%) [3]: 6%
- Population Membrane Permeable-Phenotype (%) [3]: 0%
- Population Mitochondria Different-Phenotype (%) [3]: 35%
- Population Mitotic Cells (%) [3]: 69%
- Population Normal (%) [3]: 93%
- Population Pyknosed Nuclei (%) [3]: 10%
- Population Tubulin-Different-Phenotype (%) [3]: 37%
- Total Cell Count [3]: 451
- Population Apoptotic (%) [4]: 39%
- Population Fragmented Nuclei (%) [4]: 4%
- Population Healthy Nuclei (%) [4]: 82%
- Population Hoechst High Intensity Objects (%) [4]: 5%
- Population Membrane Permeable-Phenotype (%) [4]: 1%
- Population Mitochondria Different-Phenotype (%) [4]: 51%
- Population Mitotic Cells (%) [4]: 60%
- Population Normal (%) [4]: 94%
- Population Pyknosed Nuclei (%) [4]: 13%
- Population Tubulin-Different-Phenotype (%) [4]: 27%
- Total Cell Count [4]: 344
- Population Apoptotic (%) [5]: 41%
- Population Fragmented Nuclei (%) [5]: 8%
- Population Healthy Nuclei (%) [5]: 81%
- Population Hoechst High Intensity Objects (%) [5]: 6%
- Population Membrane Permeable-Phenotype (%) [5]: 0%
- Population Mitochondria Different-Phenotype (%) [5]: 21%
- Population Mitotic Cells (%) [5]: 58%
- Population Normal (%) [5]: 93%
- Population Pyknosed Nuclei (%) [5]: 9%
- Population Tubulin-Different-Phenotype (%) [5]: 15%
- Total Cell Count [5]: 522
- Population Apoptotic (%) [6]: 28%
- Population Hoechst High Intensity Objects (%) [6]: 5%
- Population Mitochondria Different-Phenotype (%) [6]: 32%
- Population Mitotic Cells (%) [6]: 71%
- Population Normal (%) [6]: 94%
- Population Tubulin-Different-Phenotype (%) [6]: 16%
- Total Cell Count [6]: 521
- Population Apoptotic (%) [7]: 22%
- Population Fragmented Nuclei (%) [7]: 10%
- Population Healthy Nuclei (%) [7]: 77%
- Population Hoechst High Intensity Objects (%) [7]: 3%
- Population Membrane Permeable-Phenotype (%) [7]: 1%
- Population Mitochondria Different-Phenotype (%) [7]: 15%
- Population Mitotic Cells (%) [7]: 77%
- Population Normal (%) [7]: 96%
- Population Pyknosed Nuclei (%) [7]: 12%
- Population Tubulin-Different-Phenotype (%) [7]: 20%
- Total Cell Count [7]: 594
- Population Apoptotic (%) [8]: 28%
- Population Fragmented Nuclei (%) [8]: 7%
- Population Healthy Nuclei (%) [8]: 82%
- Population Hoechst High Intensity Objects (%) [8]: 5%
- Population Membrane Permeable-Phenotype (%) [8]: 0%
- Population Mitochondria Different-Phenotype (%) [8]: 31%
- Population Mitotic Cells (%) [8]: 71%
- Population Normal (%) [8]: 94%
- Population Pyknosed Nuclei (%) [8]: 9%
- Population Tubulin-Different-Phenotype (%) [8]: 23%
- Total Cell Count [8]: 437
- Population Apoptotic (%) [9]: 28%
- Population Fragmented Nuclei (%) [9]: 16%
- Population Healthy Nuclei (%) [9]: 76%
- Population Hoechst High Intensity Objects (%) [9]: 2%
- Population Membrane Permeable-Phenotype (%) [9]: 0%
- Population Mitochondria Different-Phenotype (%) [9]: 16%
- Population Mitotic Cells (%) [9]: 71%
- Population Normal (%) [9]: 97%
- Population Pyknosed Nuclei (%) [9]: 7%
- Population Tubulin-Different-Phenotype (%) [9]: 13%
- Total Cell Count [9]: 834
- Population Apoptotic (%) [10]: 32%
- Population Fragmented Nuclei (%) [10]: 14%
- Population Healthy Nuclei (%) [10]: 81%
- Population Membrane Permeable-Phenotype (%) [10]: 2%
- Population Mitochondria Different-Phenotype (%) [10]: 14%
- Population Mitotic Cells (%) [10]: 67%
- Population Pyknosed Nuclei (%) [10]: 4%
- Population Tubulin-Different-Phenotype (%) [10]: 12%
- Total Cell Count [10]: 877
- Population Apoptotic (%) [11]: 21%
- Population Fragmented Nuclei (%) [11]: 13%
- Population Healthy Nuclei (%) [11]: 81%
- Population Hoechst High Intensity Objects (%) [11]: 3%
- Population Membrane Permeable-Phenotype (%) [11]: 2%
- Population Mitochondria Different-Phenotype (%) [11]: 12%
- Population Mitotic Cells (%) [11]: 78%
- Population Normal (%) [11]: 96%
- Population Pyknosed Nuclei (%) [11]: 5%
- Population Tubulin-Different-Phenotype (%) [11]: 14%
- Total Cell Count [11]: 929
- Population Apoptotic (%) [12]: 25%
- Population Fragmented Nuclei (%) [12]: 12%
- Population Healthy Nuclei (%) [12]: 80%
- Population Hoechst High Intensity Objects (%) [12]: 2%
- Population Membrane Permeable-Phenotype (%) [12]: 1%
- Population Mitochondria Different-Phenotype (%) [12]: 18%
- Population Mitotic Cells (%) [12]: 75%
- Population Normal (%) [12]: 97%
- Population Pyknosed Nuclei (%) [12]: 7%
- Population Tubulin-Different-Phenotype (%) [12]: 15%
- Total Cell Count [12]: 586
